High-throughput results as filed in PubChem BioAssay.
UPR XBP1 act: adaptive UPR (XBP1) activation. CHO-XBP1 luciferase reporter, IRE1-XBP1 UPR activation, luminescence; percent of tunicamycin response, DMSO as zero. activation, % at 20 µM. actives 0.33% (n = 330,000);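 active = versus positive control, 20 µM dose yields 30% or more activation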;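 note: 100% = tunicamycin at 10 µg/mL and 0% = DMSO only wells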
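incubation = overnight seeding at 37 °C, 6 h compound treatment at 37 °C | assay system = CHO-XBP1 cells stably carrying IRE1-XBP1-driven luciferase reporter | input = 1000 cells per well | detection = luciferase luminescence | dosing = single point, 20 µM final compound, 1% DMSO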
Fh CTSL1 inh: cathepsin L1 inhibition, PFM18AAP counter-screen. recombinant F. hepatica cathepsin L1, Z-Leu-Arg-MCA fluorescence. inhibition, % at 5.96 µM. actives 0.49% (n = 300,000). AID 1906;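 active = inhibition above the mean of all tested compounds plus 3 SD, set per screening campaign, cut at about 17% in these data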;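 note: 0% = plate median of test compound wells and 100% = 1 µM Z-Phe-Ala-diazomethylketone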
UCH37 DUB inh: human UCH37 deubiquitinating enzyme inhibition | inhibition, % (no concentration beside the values) | AID 588478 | purified proteasome/UCH37, Ub-AMC cleavage fluorescence | Q9Y5K5 | actives 0.33% (n = 330,000);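 active = mean inhibition over replicate wells above about 20%, limit read from the data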;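 note: 0% = compound-free wells with enzyme and 100% = wells lacking proteasome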
Target sequence (Q9Y5K5 whole entry, looked up): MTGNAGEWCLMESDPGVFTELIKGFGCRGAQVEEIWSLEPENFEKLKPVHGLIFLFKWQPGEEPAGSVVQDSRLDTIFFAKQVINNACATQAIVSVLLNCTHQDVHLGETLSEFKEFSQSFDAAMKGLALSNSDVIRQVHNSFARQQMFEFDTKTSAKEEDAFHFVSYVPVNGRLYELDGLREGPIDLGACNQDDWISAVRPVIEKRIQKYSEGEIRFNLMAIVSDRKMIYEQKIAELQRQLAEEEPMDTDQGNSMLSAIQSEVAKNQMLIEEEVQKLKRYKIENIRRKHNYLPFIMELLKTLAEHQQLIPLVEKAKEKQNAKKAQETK
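Material: human UCH37 enzyme supplied as purified proteasome complex / Amount: 0.15 nM proteasome as dispensed / Buffer or medium: pH 7.4 Tris-HCl (50 mM) with ovalbumin, ATP-MgCl2, DTT / Times: preincubation 30 min, reaction 25 min, room temperature / Technique: AMC fluorescence from Ub-AMC cleavage, excitation 355 nm, emission 460 nm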
CHOP UPR activ: apoptotic UPR (CHOP) activation. actives 0.34% (n = 330,000). AID 449763. CHO-CHOP luciferase reporter, luminescence; percent of tunicamycin response over DMSO baseline. activation, % at 10 µM;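 active = at 10 µM dose, activation of 40% or more, normalized to positive control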;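 note: 100% = tunicamycin at 10 µg/mL and 0% = DMSO alone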
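System: CHO-CHOP luciferase reporter cell line; amount: 500 cells/well; buffer or medium: F12 medium containing 10% fetal bovine serum; incubation: 6 h compound exposure at 37 °C after overnight seeding; measured by: luciferase luminescence after 10 min with Steady-Glo reagent; evaluation: % reporter activation, DMSO baseline versus tunicamycin full activation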
CHOP inhibitor: CHOP inhibition in unfolded protein response; actives 3.8% (n = 220,000); inhibition, % at 10 µM; AID 2732; CHO-K1 CHOP-promoter luciferase, tunicamycin-induced, 15-18 h;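 active = compounds that reduced the stress-induced luciferase reporter signal by more than about 70% of percent inhibition, limit read from the data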;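 note: 0% = tunicamycin plus vehicle and 100% = wells without tunicamycin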
UCH37 confirm: confirmation of human UCH37 deubiquitinating enzyme inhibitors | shares compounds with UCH37 DUB inh | Proteasome-bound UCH37, Ub-AMC cleavage fluorescence | inhibition, % at 20 µM | actives 27% (n = 480) | AID 624100;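 active = average inhibition over replicates above about 50%, so the earlier screening hit is confirmed, limit read from the data; inactive = the rest, counted as false positives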;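 note: based on cleavage rate fitted by regression over a 30 min kinetic read; 0% = proteasome plus Ub-AMC and 100% = Ub-AMC without proteasome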
An asterisk follows results filed as active; . = not tested or not shown. This excerpt belongs to a sample that is enriched for hits.

SMILES | UPR XBP1 act | Fh CTSL1 inh | UCH37 DUB inh | CHOP UPR activ | CHOP inhibitor | UCH37 confirm
Cc1ccc(N=c2ssnc2Cl)cc1 | 0.3 | 4.3 | 5.7 | 1.7 | 5.0 | .
NC(=NOC(=O)c1ccc(Br)cc1)c1cccc([N+](=O)[O-])c1 | . | . | -0.5 | . | . | .
O=S(=O)(O)c1cccc2c(N=Nc3ccc(O)c4ncccc34)cccc12 | . | 8.3 | 35.9* | . | . | 39.0
CC(C)CNC(=O)COc1cccc(C(=O)NCc2ccccc2)c1 | 1.4 | 4.1 | 35.8* | -0.6 | 29.4 | 11.7
NC(=O)C1CCN(C2=C(NS(=O)(=O)c3ccc(Cl)cc3)C(=O)c3ccccc3C2=O)CC1 | 2.1 | 4.0 | 33.4* | 0.3 | 1.9 | 30.0
CC1(CC(=O)NN=Cc2cc(Br)c(O)cc2O)OCCO1 | . | . | -0.9 | . | . | .
CCc1ccccc1NC(=O)CSc1nc(C)c(C)o1 | -6.3 | . | -0.2 | -1.6 | . | .
CC(=O)NC1=C(NC2CCS(=O)(=O)C2)C(=O)c2ccccc2C1=O (stereo unspecified) | 0.7 | 0.8 | 28.1* | 1.8 | -2.4 | 26.5
Cc1cc(C(=O)NN=Cc2ccccn2)n[nH]1 | . | . | -6.7 | . | . | .
CCOC(=O)c1c(=O)n(O)c2ccc(C)cc2[n+]1[O-] | -4.5 | 0.9 | 39.4* | -0.3 | 20.3 | 13.0
S=c1[nH]nc(-c2cccc(Cl)c2)n1N=Cc1ccco1 | . | . | 3.0 | . | . | .
COc1ccc(C(=O)NN=Cc2c(CO)cnc(C)c2O)cc1 | . | . | -412.7 | . | . | .
COc1cccc(OC)c1OCCCCCCN1CCN(C)CC1 | 0.5 | 0.0 | 0.0 | 2.7 | . | .
CC(=O)ON=Cc1c(N2CCOCC2)n(C)c2ccccc12 | . | . | 6.0 | . | . | .
Cc1ccc(NC2=C(N3CCOCC3)C(=O)c3ccccc3C2=O)cc1 | -4.3 | 17.0* | 28.0* | 1.7 | -9.5 | 25.9
C=CCn1c(=NC(=O)c2cc(Cl)sc2Cl)sc2cc(S(N)(=O)=O)ccc21 | 4.0 | -0.7 | . | 0.6 | 27.4 | .
Cc1[nH][nH]c(=O)c1C(c1ccc(-c2cccc(Cl)c2)o1)c1c(C)[nH][nH]c1=O | 0.9 | 8.5 | 80.5* | 0.8 | -23.7 | 84.0*
CCOC(=O)CC1=NN(c2ccccc2)C(=O)/C1=C\c1ccc(OC)cc1OC | 3.2 | 0.1 | 35.5* | -1.1 | -3.0 | -2.7
O=C(NN=Cc1ccc([N+](=O)[O-])cc1)c1cccnc1 | . | . | 11.5 | . | . | .
CC1Cc2ccccc2N1C(=O)COC(=O)c1ccc([N+](=O)[O-])o1 (stereo unspecified) | -0.2 | . | 26.4* | 0.1 | . | 31.2
O=C(COC(=O)c1ccc([N+](=O)[O-])o1)NC1CCCC1 | -0.5 | . | 31.9* | -0.6 | . | 10.4
COc1ccc(C(=O)NN=C(C)CC(=O)N2CCN(C=O)CC2)cc1 | . | . | 0.7 | . | . | .
CN(C)S(=O)(=O)c1ccc(C(=O)Nc2nnc(-c3cccs3)o2)cc1 | -1.3 | 4.0 | 52.0* | 4.0 | 6.5 | 2.8
O=C1NNC(c2ccccc2)=N/C1=C\c1ccccc1Cl | . | . | 33.9* | . | 2.1 | 74.0*
COCCNC(=O)C(=O)NN=C(C)CC(=O)Nc1ccc2c(c1)OCO2 | . | . | 5.8 | . | . | .
SMILES | UPR XBP1 act | Fh CTSL1 inh | UCH37 DUB inh | CHOP UPR activ | CHOP inhibitor | UCH37 confirm
CC(=O)NNc1nc(-c2ccc(NC(C)=O)cc2)cs1 | 4.0 | -0.9 | 37.0* | 1.4 | -3.4 | -21.9
COCc1c(C(=O)NN=Cc2c[nH]c3ccccc23)nnn1-c1nonc1N | . | . | -27.0 | . | . | .
CC(=O)Nc1ccc(N=Nc2ccccc2)cc1 | 2.5 | 1.9 | 9.7 | 2.9 | 20.3 | .
COc1ccccc1/C=C/C(=O)NCC(=O)NN=C(C)c1ccc(Cl)cc1 | . | . | -13.3 | . | . | .
C=CCN1C=CC(=C/C=C(/C#N)C(=O)OCC)C=C1 | -2.1 | 8.6 | 32.2* | -1.0 | 5.6 | 41.1
COc1ccc(NC(=O)/C(C#N)=C\c2ccc(N3CCOCC3)o2)cc1 | -0.1 | 10.4 | 27.2* | 2.4 | 2.6 | 14.2
COc1cc(C=Nn2c(C)nnc2C)cc(OC)c1OC | . | . | 3.4 | . | . | .
CC1(C)CCCC2=C1CC1C(=O)N(Cc3cccnc3)C(=O)C1C2 (stereo unspecified) | 0.8 | 2.9 | 38.7* | -1.1 | 5.5 | 45.7
O=C(O)c1ccccc1NS(=O)(=O)c1ccc(NN=Cc2cccc(O)c2O)c([N+](=O)[O-])c1 | . | . | 32.2* | . | . | 40.3
C=C(C)C1CCC(C)=C1CC(C)(C)C=Nn1cnnc1 (stereo unspecified) | . | . | 42.0* | . | . | 58.2*
COC(CNC(=O)c1cccnc1)OC | 0.6 | 2.5 | -2.7 | -0.8 | 2.8 | .
CCCOc1ccc(C2=CC(=O)C[C@H](c3ccc(OC)cc3)C2)cc1 | 1.0 | . | 35.6* | 4.4 | . | -2.3
COc1ccc(S(=O)(=O)NN=C(C)c2ccncc2)cc1OC | . | . | 0.9 | . | . | .
O=C(CNC(=O)c1ccccc1)NN=C/C=C/c1ccccc1 | . | . | 8.3 | . | . | .
Cc1ccc(CSc2nc3ccccc3cc2C=O)cc1 | 26.9 | 1.1 | . | 2.0 | -6.7 | .
O=C(NN=Cc1ccc([N+](=O)[O-])o1)c1cn(-c2ccccc2)nc1-c1ccc(F)cc1 | . | . | 5.0 | . | . | .
O=C(NCCC1=CCCCC1)C1COc2ccccc2O1 (stereo unspecified) | 2.6 | 4.8 | 46.7* | -2.2 | -35.0 | 67.4*
CCOC(=O)c1c(NC(=O)CN2C(=O)NC3(CCC(C)CC3)C2=O)sc(C(=O)N(C)C)c1C (stereo unspecified) | -0.1 | 3.9 | 3.2 | 1.1 | . | .
CCOC(=O)N1CCN(C2=C(NS(=O)(=O)c3ccc(C)cc3)C(=O)c3ccccc3C2=O)CC1 | -2.6 | 5.8 | 42.0* | 5.5 | . | 52.7*
O=C(OC1CCN(c2ncc(C(F)(F)F)cc2Cl)CC1)c1ccc(Cl)cc1 | 0.1 | -2.5 | 2.7 | -1.0 | -13.8 | .
CCn1c(C(C#N)C(=NS(=O)(=O)c2cccs2)c2ccccc2)nc2ccccc21 (stereo unspecified) | . | . | 4.9 | . | . | .
C/C(CCc1oc2ccccc2c1-c1ccc(C)o1)=N/O | -3.5 | -5.9 | . | -1.2 | 41.4 | .
CCCCCCCC[n+]1cccc(C(=O)N(CC)CC)c1 | -3.8 | 4.9 | 0.8 | -0.8 | -10.2 | .
CCN(CC)c1ccc(C=NN(c2ccccc2)c2ccccc2)c(O)c1 | . | . | 2.9 | . | . | .
Cc1ccccc1NS(=O)(=O)c1cc(C(=O)NCCC2=CCCCC2)ccc1C | -0.2 | -2.7 | 39.8* | 0.3 | 40.4 | 41.4
O=C(Nc1ccccc1)C1=C(O)CC(c2ccco2)CC1=Nc1ccccc1 (stereo unspecified) | -0.8 | 3.6 | 3.1 | 0.4 | 4.9 | .
Cc1ccc(C(C(=O)NC2CCCC2)N(Cc2ccc3c(c2)OCO3)C(=O)Cc2cccs2)cc1 (stereo unspecified) | -5.9 | -2.4 | 36.2* | -1.7 | 44.5 | -12.7
COCCCNS(=O)(=O)c1ccc(SC)cc1 | -0.7 | -0.6 | -0.7 | -0.8 | 45.5 | .
